# Screening data deposited in PubChem by The Scripps Research Institute Molecular Screening Center.
# In the library only some 2.7% were active in any assay of this set; here they are far more common.
# V1aR counter = V1a receptor agonism, counter-screen for OXTR agonists. CHO-V1R cells, Fluo-8 calcium fluorescence, agonist mode; 0% DMSO, 100% 3 nM vasopressin. activation, % at 3 µM. P37288. actives 0.25% (n = 320,000);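 active means activation above the mean activation of all tested compounds plus 3 SD, per screening run, cut at about 20% in these data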;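 further: signal is peak over basal fluorescence ratio across a 100 second FLIPR read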
# CHO parental Ca = counter-screen: ATP calcium response change in parental CHO cells; actives 0.63% (n = 330,000); parental CHO-K1, ATP-induced calcium, Fluo-8 fluorescence; inhibition, % at 5.6 µM;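 active means inhibition above that plate's mean sample inhibition plus 3 SD, cut at about 26% in these data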
#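 Assay system: parental CHO cells; Read-out basis: percent inhibition of ATP-evoked calcium rise, normalized to controls; Benchmarks: ATP and no-ATP DMSO wells; Compound dosing: single nominal dose of 5.6 µM per compound; Signal: Fluo-8 calcium dye fluorescence; Also added: ATP as calcium-mobilizing challenge; Repeats: singlicate.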
# OXTR potentiator = potentiators of human oxytocin receptor | P30559 | CHO-OTR cells, Fluo-8 calcium fluorescence, potentiator mode; 0% = oxytocin EC15, 100% = EC100 | activation, % at 3 µM | actives 0.061% (n = 320,000) | AID 2445;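 active means activation above that plate's cutoff, the mean activation of tested compounds plus 3 SD, cut at about 6.6% in these data, passing the limit was not always enough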
# Target sequence (P30559 whole entry, looked up): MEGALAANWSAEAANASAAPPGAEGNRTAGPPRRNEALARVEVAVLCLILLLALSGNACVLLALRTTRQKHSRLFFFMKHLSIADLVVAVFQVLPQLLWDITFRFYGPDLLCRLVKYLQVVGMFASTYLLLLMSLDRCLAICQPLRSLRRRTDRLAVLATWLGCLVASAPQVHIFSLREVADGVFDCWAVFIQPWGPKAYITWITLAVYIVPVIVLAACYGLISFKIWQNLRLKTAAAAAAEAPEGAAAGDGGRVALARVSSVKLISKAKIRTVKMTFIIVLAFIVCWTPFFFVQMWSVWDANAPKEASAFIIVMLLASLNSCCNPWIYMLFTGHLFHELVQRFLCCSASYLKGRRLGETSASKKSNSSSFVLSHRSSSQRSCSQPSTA
#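 System: human OTR in CHO cells / Also added: sub-maximal oxytocin, roughly EC15 / Control set: EC15 oxytocin low, 75 nM oxytocin high / Schedule: 6 min compound pre-incubation at room temperature, 100 s kinetic read / Compound: single-point 3.0 µM / Replication: singlicate / Technique: Fluo-8 calcium dye fluorescence / Read-out basis: % activation of max/min ratio relative to oxytocin controls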
# OX1R antag-1 = antagonists of human orexin 1 receptor (OX1R). OX1R-expressing cells, FRET antagonist read-out. AID 485270. O43613. inhibition, % at 6.6 µM. actives 1.8% (n = 330,000); in the data active means inhibition mostly above about 38%, no sharp cut-off; inactive means mostly below about 40%
# OXTR ag = agonists of human oxytocin receptor; CHO-OTR cells, Fluo-8 calcium fluorescence; normalized: DMSO 0%, oxytocin 100%; activation, % at 3 µM; P30559; AID 2435; actives 0.32% (n = 320,000);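 active means activation above the mean of all tested compounds plus 3 SD, cutoff set per screening run, cut at about 20% in these data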;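 further: peak over basal fluorescence ratio from a 100 s FLIPR kinetic read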
# OX1R antag-2 = human HCRTR1 antagonism; O43613; CHO/OX1R cells, Fluo-8 calcium fluorescence, orexin A; inhibition, % at 5 µM; actives 0.43% (n = 330,000); AID 434989;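 active means inhibition above its plate's threshold, mean inhibition of all tested compounds on the plate plus 3 SD, cut at about 37% in these data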
# OX1R Fluo8 conf = OX1R (human) antagonism, confirmed; shares compounds with OX1R antag-2; CHO/OX1R cells, orexin A calcium Fluo-8 fluorescence; inhibition, % at 5 µM; actives 38% (n = 1,100); AID 492963; in the data active means inhibition above about 29%
# CHO Ca triplic = counter-screen: parental CHO calcium response change, triplicate; shares compounds with OX1R antag-2; inhibition, % at 5.6 µM; parental CHO-K1, ATP-induced calcium, Fluo-8 fluorescence; actives 9.3% (n = 1,100);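 active means inhibition above a per-plate limit, the mean inhibition of that plate's test compounds plus 3 SD, cut at about 25% in these data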
# OX1R HTRF confirm = confirmation of human orexin 1 receptor antagonists, HTRF format; shares compounds with OX1R antag-1; OX1R-expressing cells, HTRF antagonist assay; inhibition, % at 6.6 µM; actives 49% (n = 1,800); in the data active means inhibition above about 55%;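 further: CHO cells expressing OX1R stimulated with orexin A at about EC80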
# CHO-K1 HTRF cnt = signal in parental CHO-K1 cells, OX1R antagonist counter-screen | shares compounds with OX1R antag-1 | HTRF counterscreen | inhibition, % at 6.6 µM | actives 48% (n = 1,800); in the data active means inhibition above about 17%
# Hits are given with their value; 0 = inactive; - = no result given.
SMILES,V1aR counter,CHO parental Ca,OXTR potentiator,OX1R antag-1,OXTR ag,OX1R antag-2,OX1R Fluo8 conf,CHO Ca triplic,others
COC12CCC3(CC1C(C)(O)C(C)(C)C)[C@H]1Cc4ccc(O)c5c4[C@@]3(CCN1CC1CC1)C2O5 (stereo partly drawn),0,0,0,0,0,0,-,-,
COC(=O)C1=C(c2cccc(OCc3ccccc3)c2)C[C@@H]2CC[C@H]1N2C(=O)NCc1ccccc1OC,0,0,0,0,0,52,0,0,
CC1(C)CSC(=NCc2ccccc2)N1,0,0,0,0,0,0,63,35,
O=C(O)C(Cc1cnc[nH]1)NS(=O)(=O)c1ccc(Cl)cc1 (stereo not drawn),0,0,0,0,0,0,0,0,
CCC(C(=O)N1CCC2(CC1)OCCO2)n1c2ccccc2c2nc(=O)cc(C)n21 (stereo not drawn),0,0,0,0,0,0,-,-,
O=C1NC(=O)C(=Cc2ccc(-c3ccc(F)cc3O)o2)C(=O)N1,0,0,0,0,0,0,-,-,
COC(=O)C1=C(c2ccc(F)cc2OCc2ccccc2)C[C@@H]2CC[C@H]1N2C(=O)NCc1ccc(F)cc1,0,0,0,0,0,0,-,-,
CC(=O)Nc1ccccc1C(=O)OCC(=O)c1ccc2ccccc2c1,0,0,0,0,0,44,32,0,
O=C(N/N=C/c1c(O)n(-c2ccccc2)c(=S)[nH]c1=O)c1ccccc1,0,0,0,0,0,0,-,-,
CCCCCCn1c(=O)c(C(=O)Nc2ncccc2C)c(O)c2ccccc21,46,0,0,0,38,0,0,0,
Cc1ccc(-c2cc(-c3ccc(C)cc3)[n+](-c3ccc(C(=O)[O-])cc3)c(-c3ccc(C)cc3)c2)cc1,0,0,0,0,0,0,-,-,
C[C@]12CCC3C(CC[C@H]4C[C@H](O)CC[C@]34C)C1CCC2=O (stereo partly drawn),0,0,0,0,0,0,-,-,
O=S(=O)(NC1CN2CCC1CC2)c1ccc(Cl)cc1 (stereo not drawn),0,0,0,0,0,0,-,-,
COc1cccc(OP(=O)(Nc2ccccc2)Oc2cccc(OC)c2)c1,0,0,0,60,0,45,29,0,OX1R HTRF confirm=0;CHO-K1 HTRF cnt=0
O=C1Nc2cc(C(=O)N3CCC4(CC3)OCCO4)ccc2NC1CSCc1cccc(F)c1 (stereo not drawn),0,0,0,0,0,0,-,-,
O=[N+]([O-])c1ccc(N2CCOCC2)c2ccncc12,0,0,0,107,0,0,-,-,OX1R HTRF confirm=0;CHO-K1 HTRF cnt=65
COC(=O)C1=C(c2ccccc2OCc2ccccc2)C[C@@H]2CC[C@H]1N2C(=O)NCCOc1ccccc1Cl,0,0,0,53,0,62,33,0,OX1R HTRF confirm=70;CHO-K1 HTRF cnt=0
COC(=O)C1=C(c2ccc(F)cc2OCc2ccccc2)C[C@@H]2CC[C@H]1N2C(=O)NCc1ccc(C)cc1,0,0,0,0,0,56,0,0,
COc1cc(OC)c2c(c1)O[C@@H](c1ccc(OC)c(OC)c1)[C@H](O)C2,0,0,0,0,0,0,-,-,
Clc1ccc(CCC(Cn2ccnc2)Sc2c(Cl)cccc2Cl)cc1 (stereo not drawn),0,0,0,0,0,0,-,-,
O=C(NC1CN2CCC1CC2)c1cc(Cl)c([N+](=O)[O-])c2nc[nH]c12 (stereo not drawn),0,0,0,130,0,0,-,-,OX1R HTRF confirm=0;CHO-K1 HTRF cnt=83
CCCCCCCCn1sccc1=O,0,0,0,0,0,37,36,0,
O=C(CN1CCN(C(=O)COc2cccc(F)c2)CC1)Nc1ccc(Cl)c(C(F)(F)F)c1,0,0,0,0,0,0,-,-,
